Experimental data from ChEMBL document CHEMBL1130209, “A novel series of 2,5-substituted tryptamine derivatives as vascular 5HT1B/1D receptor antagonists” (J Med Chem, 1997).

Assays:
[1] = The dissociation equilibrium constant (pKB=-log KB) of compound was determined against the Muscarinic acetylcholine receptor M3 in the guinea pig trachea.; conditions: Cavia porcellus
[2] = molecular target: 5-hydroxytryptamine receptor 7 (Homo sapiens) (UniProt P34969); assay: The dissociation equilibrium constant (pKB=-log KB) of compound was determined against the vascular 5-hydroxytryptamine 7 receptor in the endothelium denuded rabbit jugular vein.; conditions: Oryctolagus cuniculus; target entry is the homologue from another species
Sequence of 5-hydroxytryptamine receptor 7 (Homo sapiens) (P34969 whole entry): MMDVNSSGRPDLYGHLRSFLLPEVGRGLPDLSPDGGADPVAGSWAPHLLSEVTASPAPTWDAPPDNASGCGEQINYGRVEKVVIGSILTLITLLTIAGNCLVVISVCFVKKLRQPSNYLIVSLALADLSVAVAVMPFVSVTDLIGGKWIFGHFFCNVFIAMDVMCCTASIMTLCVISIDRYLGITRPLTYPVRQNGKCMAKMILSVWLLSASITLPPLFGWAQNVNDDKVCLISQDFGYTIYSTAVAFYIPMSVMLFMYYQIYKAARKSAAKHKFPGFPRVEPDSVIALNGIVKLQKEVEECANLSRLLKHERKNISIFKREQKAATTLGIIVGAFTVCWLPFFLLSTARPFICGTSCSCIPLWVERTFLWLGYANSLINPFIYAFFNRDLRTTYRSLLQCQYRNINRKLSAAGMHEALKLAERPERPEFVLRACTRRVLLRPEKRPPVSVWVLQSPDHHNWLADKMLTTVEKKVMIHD

[3] = molecular target: 5-hydroxytryptamine receptor 1B (Homo sapiens) (UniProt P28222); assay: Dissociation equilibrium constant against the vascular 5-hydroxytryptamine 1B like receptor in the rabbit saphenous vein; format: tissue-based; conditions: Oryctolagus cuniculus, target entry is the homologue from another species
Sequence of 5-hydroxytryptamine receptor 1B (Homo sapiens) (P28222 whole entry): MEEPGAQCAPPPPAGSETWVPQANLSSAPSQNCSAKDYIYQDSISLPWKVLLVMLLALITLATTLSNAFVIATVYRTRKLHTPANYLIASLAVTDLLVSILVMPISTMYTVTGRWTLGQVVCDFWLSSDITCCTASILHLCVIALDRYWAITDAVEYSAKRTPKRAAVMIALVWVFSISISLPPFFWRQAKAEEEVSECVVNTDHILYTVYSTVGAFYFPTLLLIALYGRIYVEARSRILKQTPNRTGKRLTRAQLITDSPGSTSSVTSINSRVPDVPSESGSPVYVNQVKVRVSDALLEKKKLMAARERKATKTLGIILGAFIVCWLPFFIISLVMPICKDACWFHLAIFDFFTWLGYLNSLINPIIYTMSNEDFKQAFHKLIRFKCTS
How it was run: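 Saphenous vein rings (4–5 mm) from male New Zealand white rabbits, killed with pentobarbitone 80 mg/kg iv and exsanguination, mounted on tungsten wires. Phenoxybenzamine 0.3 μM for 30 min, washed out, 1 μM 5HT viability check. Cumulative 5HT curve, then after 60 min recovery a test compound curve. Non-agonists tested as 5HT antagonists, giving apparent pKB.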

[4] = molecular target: T1, 5-hydroxytryptamine receptor 2C (Rattus norvegicus, UniProt P08909); assay: Affinity pKi for 5-hydroxytryptamine 2C receptor was measured in rat cortex homogenates.; format: tissue-based
T1 sequence (P08909 whole entry): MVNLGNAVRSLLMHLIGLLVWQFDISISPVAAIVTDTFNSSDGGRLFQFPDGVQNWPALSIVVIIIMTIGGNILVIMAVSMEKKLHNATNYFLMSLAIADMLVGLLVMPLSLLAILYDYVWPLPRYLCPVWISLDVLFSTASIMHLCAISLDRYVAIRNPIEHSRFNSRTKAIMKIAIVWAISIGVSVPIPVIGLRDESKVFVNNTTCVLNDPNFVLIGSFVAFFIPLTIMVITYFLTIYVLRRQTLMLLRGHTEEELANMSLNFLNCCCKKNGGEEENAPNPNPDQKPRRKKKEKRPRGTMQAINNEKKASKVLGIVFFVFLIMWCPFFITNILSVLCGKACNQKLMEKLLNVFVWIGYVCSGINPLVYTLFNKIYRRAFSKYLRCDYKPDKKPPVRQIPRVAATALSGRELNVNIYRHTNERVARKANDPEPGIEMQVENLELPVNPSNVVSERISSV
How it was run: (§1)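 Competition binding with rat cortex homogenate: radioligand near its KD plus a wide range of test drug concentrations in duplicate, 30 min at 27 °C. Buffer 50 mM TRIS-HCl, 5 mM CaCl₂, 0.1% (w/v) ascorbate, 10 mM pargyline. Nonspecific binding defined with excess cold 5HT. Rapid filtration with ice-cold buffer wash, liquid scintillation count. pKi is the mean of at least three estimates.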

[5] = molecular target: 5-hydroxytryptamine receptor 2B (Homo sapiens) (UniProt P41595); assay: The dissociation equilibrium constant (pKB=-log KB) of compound was determined against the vascular 5-hydroxytryptamine 2B receptor in the endothelium intact rabbit jugular vein.; conditions: Oryctolagus cuniculus; target entry is the homologue from another species
Sequence of 5-hydroxytryptamine receptor 2B (Homo sapiens) (P41595 whole entry): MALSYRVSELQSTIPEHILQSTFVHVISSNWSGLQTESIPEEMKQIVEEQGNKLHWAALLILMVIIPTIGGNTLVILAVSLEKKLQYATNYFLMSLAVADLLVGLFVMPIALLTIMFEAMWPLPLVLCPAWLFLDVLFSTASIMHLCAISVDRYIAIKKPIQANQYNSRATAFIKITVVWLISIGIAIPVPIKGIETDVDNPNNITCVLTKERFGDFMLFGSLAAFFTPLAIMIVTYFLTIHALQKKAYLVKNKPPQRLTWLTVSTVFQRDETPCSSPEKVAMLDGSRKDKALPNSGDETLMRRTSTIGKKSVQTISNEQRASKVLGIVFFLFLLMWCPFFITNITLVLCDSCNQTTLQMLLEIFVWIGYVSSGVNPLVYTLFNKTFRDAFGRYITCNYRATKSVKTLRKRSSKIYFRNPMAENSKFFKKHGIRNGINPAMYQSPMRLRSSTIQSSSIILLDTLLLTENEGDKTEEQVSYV

[6] = molecular target: Adrenergic receptor alpha-1 (Homo sapiens) (UniProt P35348+P25100+P35368); assay: The dissociation equilibrium constant (pKB=-log KB) of compound was determined against the Alpha-1 adrenergic receptor in the rabbit thoracic aorta; format: tissue-based; conditions: Oryctolagus cuniculus, target entry is the homologue from another species
How it was run: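 Rabbit thoracic aorta rings (3 mm) given pargyline 500 μM for 30 min and tensioned twice to 3.0 g. L-phenylephrine 10 μM checks viability and gives the reference contracture. After washout, test compound at 30 μM for 60 min, then a cumulative L-phenylephrine curve.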

[7] = molecular target: D(1A) dopamine receptor (Rattus norvegicus, UniProt P18901); assay: Affinity pKi for Dopamine receptor D1 was measured in rat cortex homogenates.; format: tissue-based
Sequence of D(1A) dopamine receptor (P18901 whole entry): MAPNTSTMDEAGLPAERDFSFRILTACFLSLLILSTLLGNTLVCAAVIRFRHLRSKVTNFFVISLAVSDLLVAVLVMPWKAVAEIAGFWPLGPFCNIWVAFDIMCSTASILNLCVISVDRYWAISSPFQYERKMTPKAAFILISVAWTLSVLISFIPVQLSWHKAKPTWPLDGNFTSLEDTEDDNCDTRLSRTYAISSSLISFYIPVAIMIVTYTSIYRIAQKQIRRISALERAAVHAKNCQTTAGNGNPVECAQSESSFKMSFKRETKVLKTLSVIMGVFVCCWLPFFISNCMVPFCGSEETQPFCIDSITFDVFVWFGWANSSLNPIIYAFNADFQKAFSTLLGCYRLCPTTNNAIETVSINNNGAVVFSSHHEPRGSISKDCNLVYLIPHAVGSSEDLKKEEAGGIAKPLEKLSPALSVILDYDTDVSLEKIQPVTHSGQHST
How it was run: as §1

[8] = Half life of compound was determined in rat plasma; format: ADME, organism-based
[9] = molecular target: T2, 5-hydroxytryptamine receptor 1A (Rattus norvegicus, UniProt P19327); assay: Affinity pKi for 5-hydroxytryptamine 1A receptor was measured in rat cortex homogenates.; format: tissue-based
T2 sequence (P19327 whole entry): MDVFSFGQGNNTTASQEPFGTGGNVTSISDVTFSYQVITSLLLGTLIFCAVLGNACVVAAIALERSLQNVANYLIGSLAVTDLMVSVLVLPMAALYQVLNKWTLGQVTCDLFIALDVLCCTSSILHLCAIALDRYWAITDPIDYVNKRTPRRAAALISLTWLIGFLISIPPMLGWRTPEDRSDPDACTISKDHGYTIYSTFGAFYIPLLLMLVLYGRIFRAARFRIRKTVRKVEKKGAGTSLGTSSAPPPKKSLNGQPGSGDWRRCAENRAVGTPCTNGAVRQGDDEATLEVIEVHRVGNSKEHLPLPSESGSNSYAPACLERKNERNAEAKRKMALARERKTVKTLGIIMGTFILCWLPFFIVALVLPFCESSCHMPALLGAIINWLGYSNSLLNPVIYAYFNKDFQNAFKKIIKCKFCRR
How it was run: as §1

[10] = Half life of compound was determined in mouse plasma; format: ADME, organism-based
[11] = molecular target: D(2) dopamine receptor (Rattus norvegicus, UniProt P61169); assay: Affinity pKi for Dopamine receptor D2 was measured in rat cortex homogenates; format: tissue-based
Sequence of D(2) dopamine receptor (P61169 whole entry): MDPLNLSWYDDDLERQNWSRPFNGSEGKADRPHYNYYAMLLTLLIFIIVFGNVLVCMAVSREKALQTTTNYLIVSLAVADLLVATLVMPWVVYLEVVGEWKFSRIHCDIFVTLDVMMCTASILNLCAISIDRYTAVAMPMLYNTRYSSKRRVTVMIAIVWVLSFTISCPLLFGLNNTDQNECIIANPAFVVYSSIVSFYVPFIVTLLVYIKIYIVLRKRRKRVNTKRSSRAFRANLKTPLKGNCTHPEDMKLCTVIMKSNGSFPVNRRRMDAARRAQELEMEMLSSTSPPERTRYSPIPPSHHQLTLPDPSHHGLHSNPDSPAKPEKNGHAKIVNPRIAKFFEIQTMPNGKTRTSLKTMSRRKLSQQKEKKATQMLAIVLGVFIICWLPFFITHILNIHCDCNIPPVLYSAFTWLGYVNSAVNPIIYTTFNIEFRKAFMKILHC
How it was run: as §1

[12] = molecular target: Adrenergic receptor beta (Rattus norvegicus, UniProt P18090+P10608+P26255); assay: Affinity pKi for Beta adrenergic receptor was measured in rat cortex homogenates
How it was run: as §1

[13] = molecular target: Adrenergic receptor alpha-2 (Homo sapiens) (UniProt P08913+P18825+P18089); assay: The dissociation equilibrium constant (pKB=-log KB) of compound was determined against the Alpha-2 adrenergic receptor; format: protein assay; conditions: Oryctolagus cuniculus
[14] = molecular target: 5-hydroxytryptamine receptor 2A (Homo sapiens) (UniProt P28223); assay: Dissociation equilibrium constant against the vascular 5-hydroxytryptamine 2A receptor in the rabbit […] aorta; format: tissue-based; conditions: Oryctolagus cuniculus, target entry is the homologue from another species
Sequence of 5-hydroxytryptamine receptor 2A (Homo sapiens) (P28223 whole entry): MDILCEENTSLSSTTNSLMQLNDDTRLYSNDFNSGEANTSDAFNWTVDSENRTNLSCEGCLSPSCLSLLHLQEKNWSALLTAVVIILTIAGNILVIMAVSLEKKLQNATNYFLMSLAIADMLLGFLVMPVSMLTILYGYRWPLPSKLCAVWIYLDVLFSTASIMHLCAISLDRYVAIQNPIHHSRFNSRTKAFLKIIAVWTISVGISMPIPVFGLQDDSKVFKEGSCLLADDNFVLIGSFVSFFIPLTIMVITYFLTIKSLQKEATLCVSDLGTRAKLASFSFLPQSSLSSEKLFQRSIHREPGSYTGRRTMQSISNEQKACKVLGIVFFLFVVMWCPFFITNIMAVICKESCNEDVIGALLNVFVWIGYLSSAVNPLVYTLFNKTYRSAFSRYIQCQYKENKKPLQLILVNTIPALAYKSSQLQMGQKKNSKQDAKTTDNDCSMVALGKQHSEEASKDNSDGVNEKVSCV

[15] = molecular target: 5-hydroxytryptamine receptor 2A (Rattus norvegicus, UniProt P14842); assay: Affinity pKi for 5-hydroxytryptamine 2A receptor was measured in rat cortex homogenates; format: tissue-based
Sequence of 5-hydroxytryptamine receptor 2A (P14842 whole entry): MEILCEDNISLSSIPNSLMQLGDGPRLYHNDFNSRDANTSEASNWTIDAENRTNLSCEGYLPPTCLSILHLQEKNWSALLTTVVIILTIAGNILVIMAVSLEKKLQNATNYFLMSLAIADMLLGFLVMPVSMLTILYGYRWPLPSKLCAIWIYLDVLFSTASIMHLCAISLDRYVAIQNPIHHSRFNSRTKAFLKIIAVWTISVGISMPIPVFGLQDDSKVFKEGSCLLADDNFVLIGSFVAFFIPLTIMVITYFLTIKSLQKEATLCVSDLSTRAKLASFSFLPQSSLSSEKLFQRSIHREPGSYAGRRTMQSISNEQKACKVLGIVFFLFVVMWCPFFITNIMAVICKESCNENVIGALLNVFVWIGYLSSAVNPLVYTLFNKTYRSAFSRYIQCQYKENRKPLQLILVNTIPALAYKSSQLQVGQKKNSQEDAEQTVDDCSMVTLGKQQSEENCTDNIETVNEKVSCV
How it was run: as §1

Q: What does the source list for CCOC(=O)c1[nH]c2ccc(CCN3C(=O)CNC3=O)cc2c1CCN(C)C?
A: pKB [1]: < 5; pKB [2]: 5.5; pKB [3]: 7.42; Ki [4]: 5.5 µM; pKB [5]: < 5; pKB [6]: 5.43; Ki [7]: 32.4 µM; half-life [8]: 15 min; Ki [9]: 9.33 µM; half-life [10]: 12 min; Ki [11]: 10.7 µM; Log Ki [12]: -4.34; pKB [13]: < 5; pKB [14]: 5.8; Ki [15]: 7.94 µM
